Data set [1] concerns Mus musculus. Description: Analgesic activity in Albino Swiss CD-1 mouse assessed as increase in pain response latency administered at 150 mg/kg, ip treated up to 90 mins prior to tet by hot plate assay. It is filed as functional, organism-based. In short, it runs like this:
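Male CD-1 mice, 18–25 g, 6–12 per group, given test agents as 1% aqueous Tween 80 suspension ip. Doses were 50, 100 or 150 mg/kg, with morphine hydrochloride at 4 mg/kg as reference. Mice were placed on the hot plate 15, 30, 45, 60 and 90 min after dosing, and latency to pain reaction was recorded.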
On the technique in general: In hot-plate and tail-flick tests a longer latency is read as antinociception.

Data set [2] deals with Mus musculus. Put plainly: Antinociceptive activity in Albino Swiss CD-1 mouse assessed as inhibition of formalin-induced neurogenic pain response at 150 mg/kg, ip administered 30 mins before formalin injection measured up to 5 mins relative to control. The class given is functional. The following applies: Swiss CD-1, ip. In short, it runs like this: (§1)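 Male CD-1 mice were given test agents ip 30 min before subcutaneous intraplantar formalin. Doses were 12.5, 25 or 50 mg/kg, or 100, 150 or 200 mg/kg for the reference. Vehicle was 1% Tween 80 at 10 mL/kg. Paw licking time was recorded in phase I (0–5 min) and phase II (15–30 min). Data are mean ± SEM of 8–10 mice, by Dunnett's test. ED50 was obtained by log-probit analysis with 95% confidence limits.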

Data set [3] has as its system Mus musculus. Put plainly: Antiallodynic activity in oxaliplatin-induced Albino Swiss CD-1 mouse model of peripheral neuropathy assessed as elevation in pain sensitivity threshold at 100 mg/kg, ip administered 30 mins prior to oxaliplatin challenge relative to control. It is filed as functional. In short, it runs like this: (§2)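 Male CD-1 mice, 18–25 g, that had developed oxaliplatin-induced tactile allodynia were dosed ip 30 min before testing. Doses were 25, 50 or 100 mg/kg, or 50, 100 or 150 mg/kg for the reference. Vehicle was 1% aqueous Tween 80. Paw-withdrawal force was measured by von Frey filaments. Data are mean ± SEM, analysed by repeated-measures ANOVA with Dunnett's test against oxaliplatin plus vehicle mice.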

Data set [4] deals with Mus musculus. Description: Antinociceptive activity in Albino Swiss CD-1 mouse assessed as inhibition of capsaicin-induced nociception by measuring time spent licking injected paw at 200 mg/kg, ip administered 30 mins mins prior to capsaicin challenge measured for 5 mins relative to control. It is filed as functional. As to conditions: Swiss CD-1, ip. The method in brief: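 Mice (male CD-1, 18–25 g) were pretreated ip 30 min before intraplantar capsaicin. Doses were 25, 50 or 100 mg/kg, or 100, 150 or 200 mg/kg for the reference. Vehicle was 1% Tween 80 at 10 mL/kg. Duration of nociceptive response was scored over 5 min after injection. Data are mean ± SEM of 8–10 mice, by one-way ANOVA with Dunnett's test against vehicle.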

The subject of data set [5] is Mus musculus. Put plainly: Antiallodynic activity in oxaliplatin-induced Albino Swiss CD-1 mouse model of peripheral neuropathy assessed as elevation in pain sensitivity threshold at 50 mg/kg, ip administered 30 mins prior to oxaliplatin challenge relative to control. The class given is functional. The method in brief:
as §2

The test system of data set [6] is Mus musculus. Description: Anticonvulsant activity in Albino Swiss CD-1 mouse assessed as inhibition of pentylenetetrazole-induced seizures by measuring time to peak effect at 100 mg/kg, ip administered up to 2 hrs prior to PTZ induction measured for 30 mins. The class given is functional.
The test system of data set [7] is Mus musculus. Description: Antiallodynic activity in oxaliplatin-induced Albino Swiss CD-1 mouse model of peripheral neuropathy assessed as elevation in pain sensitivity threshold at 150 mg/kg, ip administered 30 mins prior to oxaliplatin challenge relative to control. It is filed as functional. The method in brief:
as §2

Data set [8] deals with Mus musculus. Description: Antinociceptive activity in Albino Swiss CD-1 mouse assessed as inhibition of formalin-induced neurogenic pain response at 100 mg/kg, ip administered 30 mins before formalin injection measured up to 5 mins relative to control. The following applies: Swiss CD-1, ip. The class given is functional. The method in brief: as §1
Data set [9] has as its system Mus musculus. Description: Anticonvulsant activity in Albino Swiss CD-1 mouse assessed as protection against maximal electroshock-induced seizures by measuring time to peak effect at 100 mg/kg, ip pretreated up to 2 hrs followed by 50 Hz current induction for […]. The class given is functional.
The nature of data set [10]: Neurotoxicity in ip dosed Albino Swiss CD-1 mouse assessed as induction of motor impairment measured up to 60 secs by chimney test. It is filed as toxicity, organism-based. The following applies: in vivo. In short, it runs like this:
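Acute neurological toxicity after ip dosing (1% Tween 80 suspension) was assessed in the mouse chimney test. TD50 with 95% confidence limits was derived by probit analysis. Protective index is TD50 from the chimney test divided by ED50 from the MES, scPTZ or 6 Hz test.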

Data set [11] concerns Mus musculus. Put plainly: Antinociceptive activity in Albino Swiss CD-1 mouse assessed as inhibition of formalin-induced neurogenic pain response at 200 mg/kg, ip administered 30 mins before formalin injection measured up to 5 mins relative to control. The class given is functional. The following applies: Swiss CD-1, ip. The method in brief:
as §1

The structures appear in SMILES notation. Active and inactive are the calls of the source.

The values below come from ChEMBL document CHEMBL4017532, “Multifunctional Hybrid Compounds Derived from 2-(2,5-Dioxopyrrolidin-1-yl)-3-methoxypropanamides with Anticonvulsant and Antinociceptive Properties” (J Med Chem, 2017).

As to `CCCC(CCC)C(=O)O` [VALPROIC ACID], in data set [1], the result was inactive. In addition, in data set [2], the inhibition in vivo at 150 mg/kg was 25.8%. In addition, the Activity is given as 121% in data set [3], 105% in [5] and 151.5% in data set [7]. Further, the inhibition in vivo at 200 mg/kg came out at 42.2% in [4] and 29.2% in data set [11]. Besides, the Time in [6] and in data set [9] was 0.5 h throughout. The inhibition in vivo at 100 mg/kg in data set [8] was 15.7%. In [10], the TD50 at 1 min worked out at 373 mg/kg.

For orientation: inhibition in vivo means the drop in the measured response relative to a control, in per cent. As usually defined, the TD50 is the 50% point of the dose-response relation for the toxic effect studied.
